Screens (PubChem)
MT1-MMP act inh – blocks activation of human MT1-MMP. P50281. HT1080 RFP-PRO-GFP cells, GFP/RFP ratio fluorescence, overnight; percent of plate control window, DMSO zero. GFP/RFP ratio change, % at 20 µM. 360,000 compounds, 0.061% hits;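 active = GFP/RFP ratio change of at least 30% with cell ATP level not reduced by more than half and red fluorescence within 50% of control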
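Assay system: HT1080 RFP-PRO-GFP cells. Benchmarks: DMSO vehicle wells and RFP-L50D-GFP reporter cell wells. Times: overnight cell settling, then overnight compound exposure, 37 °C, 5% CO2. Compound: 20 µM single dose, 1% DMSO. Read-out basis: GFP/RFP fluorescence ratio.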
PolyA inh – blocks polyadenylation in yeast reporter cells | S. cerevisiae SKY197-pL101 polyadenylation reporter, beta-gal luminescence; efflux-impaired pdr1/pdr3 knockout yeast; score 100 = 6 SD above DMSO | activity score, % at 12 µM | 300,000 compounds, 0.02% hits | AID 1875;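 active = lowest replicate activity score at least 50, where 100 means six control SD above control mean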;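 also: yeast exposed to compound for 9 h at 30 °C; higher score means more reporter readthrough which indicates perturbed polyadenylation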
DAGLB inhibitor – diacylglycerol lipase beta (human) inhibition; 340,000 compounds, 0.059% hits; inhibition, % at 5.17 µM; HEK293T DAGLB membrane lysate, EnzChek fluorogenic substrate; in the data active = inhibition above about 34%
DDE Tn7 FP inh – inhibitors of Tn7 peptide binding to human fibrin DD(E); 370,000 compounds, 0.13% hits; inhibition, % at 8.3 µM; FP displacement of FITC-Tn7 peptide from fibrin DD(E); 0% = median of compound wells per plate;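 active = inhibition above the mean of compounds falling within the control limits plus 3 SD of them, cut at about 14% in these data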
Target sequence (P02675 whole entry, looked up): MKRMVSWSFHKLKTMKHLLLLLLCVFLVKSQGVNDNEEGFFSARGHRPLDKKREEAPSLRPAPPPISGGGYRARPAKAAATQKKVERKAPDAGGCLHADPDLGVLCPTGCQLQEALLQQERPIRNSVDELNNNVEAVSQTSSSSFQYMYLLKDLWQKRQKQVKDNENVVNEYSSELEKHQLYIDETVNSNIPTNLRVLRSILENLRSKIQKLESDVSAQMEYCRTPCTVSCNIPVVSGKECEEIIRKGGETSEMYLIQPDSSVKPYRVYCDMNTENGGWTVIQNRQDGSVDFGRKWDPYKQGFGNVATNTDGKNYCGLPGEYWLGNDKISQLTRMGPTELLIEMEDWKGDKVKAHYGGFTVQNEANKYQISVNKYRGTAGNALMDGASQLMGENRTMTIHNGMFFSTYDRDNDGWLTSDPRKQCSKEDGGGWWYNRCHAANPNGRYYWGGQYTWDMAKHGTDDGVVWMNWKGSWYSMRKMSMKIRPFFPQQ
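assay system = human clot-derived fibrin DD(E) complex | quantity = Fibrin-DD(E) at 2 µM final | timing = 10 min preincubation, 3 h with tracer, room temperature | signal = fluorescence polarization | measure = percent inhibition | benchmarks = high control wells with 10 µM unlabelled Aha-Tn7 peptide (full inhibition) | replicates = singlicate testing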
DDE Tn6 FP inh – inhibitors of Tn6 peptide binding to human fibrin DD(E); inhibition, % at 8.3 µM; P02675; 370,000 compounds, 0.21% hits; Fibrin DD(E) TRITC-Tn6 fluorescence polarization displacement;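 active = inhibition above a per-campaign cutoff: mean of compounds within control limits plus 3 SD, cut at about 15% in these data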
SKN-1 block – C. elegans SKN-1 inhibition; C. elegans VP596 Pgst-4::GFP/RFP ratio, acrylamide-induced, 24 h; inhibition, % at 21.8 µM; 360,000 compounds, 0.49% hits;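 active = interference check ratio from 0.5 to 1.5 plus GFP to RFP signal ratio inhibition reaching or exceeding a fixed threshold, cut at about 30% in these data, passing the limit was not always enough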
DDE Tn6 FP ctr – DD(E)-Tn6 binding inhibition, counter-screen; shares compounds with DDE Tn6 FP inh; AID 720621; inhibition, % at 8.3 µM; Fibrin DD(E), TRITC-Tn6 fluorescence polarization displacement; 0% = median of compound wells, not DMSO; 680 compounds, 2% hits;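 active = inhibition above the mean of test compounds lying between the control limits plus 3 SD of those, cut at about 14% in these data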
DDE Tn6 confirm – confirmation of inhibitors of Tn6 binding to human fibrin DD(E). shares compounds with DDE Tn6 FP inh. FP displacement of TRITC-Tn6 peptide from DD(E); 0% = per-plate median of test wells. inhibition, % at 8.3 µM. 680 compounds, 10% hits. AID 720631;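 active = inhibition above the mean of compounds lying within the control limits plus 3 SD, cut at about 16% in these data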
Of the large screens only hits and unclear results are named; the others gave an inactive call (follow-up assays come after a bar, where shown). A selection: hits, their analogues and other compounds. The true share with any hit is near 0.9%.

Cc1cccc(NC(=O)/C=C/c2ccc([N+](=O)[O-])s2)c1	none
CCN(CC)c1ccc2cc(C=O)c(=O)oc2c1	none
CCN(CC)c1ccc(C(=O)c2ccccc2C(=O)O)c(O)c1	DDE Tn6 FP inh 15 | DDE Tn6 FP ctr inactive | DDE Tn6 confirm inactive
O=C(NC(c1ccccc1)c1ccccc1)N1CCOCC1	DDE Tn6 FP inh 16.2 | DDE Tn6 FP ctr inactive | DDE Tn6 confirm inactive
COc1cccc([C@H]2NC(=O)C/C=C/[C@@H](C)[C@@H](c3cccc(OC)c3)NC(=O)C/C=C/[C@H]2C)c1	none (no result: MT1-MMP act inh, PolyA inh, DAGLB inhibitor, SKN-1 block)
O=C(/C=C/c1ccc(Cl)cc1Cl)NC(=S)Nc1ccc(CN2CCOCC2)cc1	none
CCN1C=C(C(=O)OC)C(c2cccc(OC)c2OC)C(C(=O)OC)=C1	DDE Tn6 FP inh 17 | DDE Tn6 FP ctr inactive | DDE Tn6 confirm inactive
O=C(COC(=O)Cc1ccc(S(=O)(=O)N2CCOCC2)s1)Nc1ccccc1	none (no result: PolyA inh)
COc1ccc(CCNC(=O)c2ccc3c(c2)ncn3C2CCCCC2)cc1	none (no result: MT1-MMP act inh, PolyA inh, DAGLB inhibitor, SKN-1 block)
NS(=O)(=O)c1ccc(NC(=O)COC(=O)/C(=C/c2cccs2)c2cccs2)cc1	DDE Tn6 FP inh 19 | DDE Tn6 FP ctr inactive | DDE Tn6 confirm inactive
Cc1ccc(-c2nc3cc(Cl)ccc3o2)cc1	none
COc1ccc2c(c1OC)c(=O)n1c3ccc(OC(C)C(=O)NCCN4CCOCC4)cc3c3ccnc2c31 (centres undefined)	DDE Tn6 FP inh 27 | DDE Tn6 FP ctr inactive | DDE Tn6 confirm inactive
N#C/C(=C/C1=C(N2CCOCC2)C(=C/c2ccc(Cl)cc2Cl)/CC1)C(=O)Nc1ccccc1F	DDE Tn6 FP inh 156.4 (no result: PolyA inh) | DDE Tn6 FP ctr inactive | DDE Tn6 confirm inactive
C#CCCCN([C@@H](CC(C)C)C(=O)OC)S(=O)(=O)c1ccccc1Br	none (no result: MT1-MMP act inh, PolyA inh, DAGLB inhibitor, SKN-1 block)
N#C/C(=C\C1=C(N2CCOCC2)C(=C\c2ccc(Cl)cc2)/CC1)C(=O)Nc1ccccc1F	none
O=C(Cc1cccc2ccccc12)NC(NC(=S)Nc1ccccc1Cl)C(Cl)(Cl)Cl (centres undefined)	DDE Tn6 FP inh 25 | DDE Tn6 FP ctr inactive | DDE Tn6 confirm inactive
CC(=O)N1N=C(c2ccncc2)OC12CCCCCC2	DDE Tn6 FP inh 16 | DDE Tn6 FP ctr inactive | DDE Tn6 confirm inactive
Cc1ccc(S(=O)(=O)N2CCN(C(=O)COC(=O)C3CCC3)CC2)cc1	DDE Tn6 FP inh 17.8 | DDE Tn6 FP ctr inactive | DDE Tn6 confirm inactive
COc1ccccc1NS(=O)(=O)c1cccc(NC(=O)Nc2ccc(Cl)cc2)c1	DDE Tn6 FP inh 170.1 | DDE Tn6 FP ctr inactive | DDE Tn6 confirm 23.2
Cc1ccc(NC(=O)COC(=O)c2ccc(NC(=O)CC#N)cc2)cc1S(=O)(=O)N1CCOCC1	DDE Tn6 FP inh 20 (no result: PolyA inh) | DDE Tn6 FP ctr inactive | DDE Tn6 confirm inactive
CN(CCc1ccccc1)C1CCCN(C(=O)Cn2cccn2)C1 (centres undefined)	DDE Tn6 FP inh 17 | DDE Tn6 FP ctr inactive | DDE Tn6 confirm inactive
c1ccc2c(c1)ncn2CCC1CCCCC1	DDE Tn6 FP inh 18 | DDE Tn6 FP ctr inactive | DDE Tn6 confirm inactive
COc1ccccc1NS(=O)(=O)c1cccc(C(=O)N2CCN(C(=O)c3ccco3)CC2)c1	DDE Tn6 FP inh 16.5 (no result: PolyA inh) | DDE Tn6 FP ctr inactive | DDE Tn6 confirm inactive
CN1C(=O)[C@H]2[C@@H](c3ccc(C(F)(F)F)cc3)N[C@]3(CCCN(CC4CCCCC4)C3=O)[C@H]2C1=O	DDE Tn6 FP inh 16 (no result: PolyA inh) | DDE Tn6 FP ctr inactive | DDE Tn6 confirm inactive
CCc1ccc(OC2=NS(=O)(=O)c3ccccc32)cc1	none
